ChEMBL document CHEMBL5107974, “Design, synthesis, and biological evaluation of new thalidomide-donepezil hybrids as neuroprotective agents targeting cholinesterases and neuroinflammation” (RSC Med Chem, 2022)
Activity calls are given as the source filed them. No cut-off for these calls is given here.

Experiments:
[1] = biological target: Acetylcholinesterase (Electrophorus electricus) (UniProt O42275); experiment: Inhibition of electric eel AChE using […] as a substrate at 30 uM incubated for 10 mins by DTNB reagent based Ellman's method
In short: (§1)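 Ellman method in Tris-HCl 0.02 M pH 7.5 with BSA, inhibitor at 30 uM final, DMSO 0.2% vehicle as negative control. Enzyme (eeAChE or equine serum BuChE) with DTNB preincubated 10 min at room temperature; acetylthiocholine or butyrylthiocholine iodide added, absorbance at 415 nm after 10 min. Activity as % of DMSO control, blank-corrected; triplicate.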

[2] = biological target: Cholinesterase (Equus caballus) (UniProt P81908); experiment: Inhibition of equine serum BuChE using S-butyrylthiocholine iodide as a substrate at 30 uM incubated for 10 mins by DTNB reagent based Ellman's method; format: cell-free; in short: as §1
SH-SY5Y [3] = experiment: Cytotoxicity against human SH-SY5Y cells assessed as reduction in cell viability at 80 uM incubated for 24 hrs by MTT assay; format: functional
In short: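 SH-SY5Y cells seeded at 2×10^4 per well, grown 24 h, then treated 24 h at 37 °C (range 2.5–80 uM). MTT 0.5 mg mL-1 in HBSS for 2 h; formazan dissolved in isopropanol, read at 570 nm (reference 690 nm). Viability relative to untreated cells; mean ± SEM of three independent experiments.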

THP-1 [4] = experiment: Anti-inflammatory activity in human THP-1 cells assessed as inhibition of LPS-induced IL-1beta expression at 10 uM incubated for 24 hrs by RT-PCR analysis; format: functional
In short: (§2)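 THP-1 monocytes differentiated to microglia-like cells with PMA 5 ng mL-1 for 24 h, then exposed 24 h to LPS 1 ug mL-1 together with compound (10 uM). RNA extracted; expression by quantitative RT-PCR, relative quantification by 2^-ΔΔCt with untreated cells as control. Mean ± SEM of three independent experiments.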

SH-SY5Y [5] = experiment: Neuronal plasticity in human SH-SY5Y cells assessed as increase in SYP gene expression at 10 uM incubated for 24 hrs by RT-PCR analysis; format: functional, cell-based
In short: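 SH-SY5Y cells grown in DMEM with 10% FBS and differentiated with retinoic acid (10 μM) for 6 days. Compound 10 μM for 24 h. RNA extracted, SYP mRNA measured by quantitative RT-PCR, relative quantity by 2^-ΔΔCt against untreated cells. Three independent experiments, mean ± SEM, Student's t-test.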

[6] = Permeability of compound in PBS buffer at pH 6.6 by PAMPA-GIT assay; format: ADME
In short: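 PAMPA-GIT: 10 μM compound in PBS pH 6.6 as donor, filter coated with soy L-α-phosphatidylcholine (20 mg/mL in dodecane). Acceptor was PBS pH 7.4:DMSO (95:5). Plates shaken at 50 rpm for 8 h at room temperature. Run in triplicate; absorbed fraction (Fa%) classed high, medium or low.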

Rattus norvegicus [7] = experiment: Anti-inflammatory activity in LPS-induced Wistar rat assessed as decrease in immobility time at po dosed measured upto 24 hrs by open field test; format: functional, organism-based
In short: (§3)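 Adult male Wistar rats (n = 7–8 per group), overnight 8 h fast; vehicle or compound by gavage, then LPS or saline intraperitoneally. 2 h after LPS, each rat was placed in the centre of a circular open-field arena and filmed for 5 min. Distance travelled and immobility time were scored by video tracking. Results given as mean ± SEM.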

THP-1 [8] = experiment: Anti-inflammatory activity in human THP-1 cells assessed as inhibition of LPS-induced iNOS expression at 10 uM incubated for 24 hrs by RT-PCR analysis; format: functional; in short: as §2
[9] = Permeability of compound in PBS buffer at pH 7.4 by PAMPA-BBB assay; format: ADME; conditions: read-out: permeability
In short: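 PAMPA-BBB: compound dissolved in ethanol, diluted with PBS pH 7.4 and filtered, then added in triplicate to a donor filter coated with porcine brain polar lipid (20 mg/mL in dodecane). Acceptor was PBS pH 7.4:ethanol (70:30). Incubated 2 h 45 min at about 25 °C, humidified. Donor and acceptor concentrations read by UV; compounds classed BBB+ or BBB−.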

Rattus norvegicus [10] = experiment: Anti-inflammatory activity in LPS-induced Wistar rat assessed as increase in food intake at po dosed measured upto 24 hrs; format: functional, organism-based
In short: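 Adult male Wistar rats (n = 7 per group), housed individually; overnight 8 h fast, then food removed 2 h on the test day. Vehicle or compound was given by gavage, then LPS or saline intraperitoneally. Pre-weighed pelleted feed was reintroduced and weighed at 2, 4, 6 and 24 h. Results given as mean ± SEM.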

Acetylcholinesterase = Acetylcholinesterase (Electrophorus electricus, UniProt O42275); experiment: Inhibition of electric eel AChE using […] as a substrate incubated for 10 mins by DTNB reagent based Ellman's method
Rattus norvegicus [11] = experiment: Anti-inflammatory activity in LPS-induced Wistar rat assessed as increase in traveled distance at po dosed measured upto 24 hrs by open field test; format: functional, organism-based; in short: as §3

Acetylcholinesterase (Electrophorus electricus), sequence (O42275 24-633 limits assumed): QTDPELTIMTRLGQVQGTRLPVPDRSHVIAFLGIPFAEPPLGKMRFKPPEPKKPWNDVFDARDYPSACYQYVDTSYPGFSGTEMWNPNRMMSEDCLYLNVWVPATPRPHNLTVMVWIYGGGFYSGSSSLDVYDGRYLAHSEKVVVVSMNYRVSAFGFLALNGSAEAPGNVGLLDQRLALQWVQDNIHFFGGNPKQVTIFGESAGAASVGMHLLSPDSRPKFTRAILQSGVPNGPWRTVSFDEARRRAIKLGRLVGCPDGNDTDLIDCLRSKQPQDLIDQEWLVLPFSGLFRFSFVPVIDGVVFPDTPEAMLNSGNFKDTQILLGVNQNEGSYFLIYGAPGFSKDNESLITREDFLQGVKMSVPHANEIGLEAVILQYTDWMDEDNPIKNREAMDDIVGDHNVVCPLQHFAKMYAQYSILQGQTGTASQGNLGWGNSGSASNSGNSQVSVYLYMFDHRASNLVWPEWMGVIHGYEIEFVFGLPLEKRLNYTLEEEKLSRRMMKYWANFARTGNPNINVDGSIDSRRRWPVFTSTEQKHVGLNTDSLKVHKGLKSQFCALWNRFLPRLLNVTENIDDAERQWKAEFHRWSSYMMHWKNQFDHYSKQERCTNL
Cholinesterase (Equus caballus), sequence (P81908 whole entry): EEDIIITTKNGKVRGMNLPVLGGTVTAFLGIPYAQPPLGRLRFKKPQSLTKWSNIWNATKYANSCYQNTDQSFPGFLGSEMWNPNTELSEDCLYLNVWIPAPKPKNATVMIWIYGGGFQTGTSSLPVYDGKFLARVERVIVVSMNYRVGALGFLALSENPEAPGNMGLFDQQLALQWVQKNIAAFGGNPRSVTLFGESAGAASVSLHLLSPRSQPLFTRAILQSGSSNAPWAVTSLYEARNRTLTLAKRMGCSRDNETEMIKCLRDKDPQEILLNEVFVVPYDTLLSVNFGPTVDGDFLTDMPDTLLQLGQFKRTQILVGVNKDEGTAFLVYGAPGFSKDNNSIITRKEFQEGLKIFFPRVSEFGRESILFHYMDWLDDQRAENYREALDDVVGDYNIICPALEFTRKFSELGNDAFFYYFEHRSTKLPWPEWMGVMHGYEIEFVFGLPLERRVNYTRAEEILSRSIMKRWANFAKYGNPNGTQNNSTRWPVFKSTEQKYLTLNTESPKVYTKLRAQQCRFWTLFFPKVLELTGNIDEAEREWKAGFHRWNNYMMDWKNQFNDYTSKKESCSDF
Acetylcholinesterase, sequence (O42275 whole entry): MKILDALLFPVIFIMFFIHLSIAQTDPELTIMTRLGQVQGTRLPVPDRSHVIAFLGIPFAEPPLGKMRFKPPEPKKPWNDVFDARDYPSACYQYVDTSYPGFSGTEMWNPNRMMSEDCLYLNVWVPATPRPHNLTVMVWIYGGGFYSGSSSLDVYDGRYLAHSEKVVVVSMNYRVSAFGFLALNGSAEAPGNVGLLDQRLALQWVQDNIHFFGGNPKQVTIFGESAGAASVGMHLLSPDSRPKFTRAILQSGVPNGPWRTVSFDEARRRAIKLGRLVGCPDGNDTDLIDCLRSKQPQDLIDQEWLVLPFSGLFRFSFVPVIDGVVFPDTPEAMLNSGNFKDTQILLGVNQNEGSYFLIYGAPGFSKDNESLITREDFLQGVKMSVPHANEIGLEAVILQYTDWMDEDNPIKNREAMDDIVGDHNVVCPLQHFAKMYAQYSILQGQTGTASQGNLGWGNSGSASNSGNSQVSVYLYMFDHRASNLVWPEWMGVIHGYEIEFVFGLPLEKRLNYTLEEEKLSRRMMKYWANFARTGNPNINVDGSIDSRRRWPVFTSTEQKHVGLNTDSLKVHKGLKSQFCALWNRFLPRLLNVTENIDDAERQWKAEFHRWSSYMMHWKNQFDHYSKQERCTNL

Row | Compound | inhibition [1] | inhibition [2] | further results
1 | O=C(CN1C(=O)c2ccccc2C1=O)N1CCN(Cc2ccc(Br)cc2)CC1 | 8.38% | -1.37% | –
2 | COc1ccc(CN2CCN(C(=O)CN3C(=O)c4ccccc4C3=O)CC2)cc1 | 17.1% | 25.4% | –
3 | Cc1ccc(N2CCN(C(=O)CN3C(=O)c4ccccc4C3=O)CC2)cc1 | 11.6% | 0.3% | –
4 | O=C(CN1C(=O)c2ccccc2C1=O)N1CCN(c2ccc(Cl)cc2)CC1 | 8.11% | -2.09% | Activity (SH-SY5Y [3]): 50%
5 | O=C(CN1C(=O)c2ccccc2C1=O)N1CCN(c2ncccn2)CC1 | 39.6% | -5.36% | Activity (SH-SY5Y [3]): 50%
6 | O=C(CN1C(=O)c2ccccc2C1=O)N1CCN(c2ccc([N+](=O)[O-])cc2)CC1 | 16.9% | -4.97% | –
7 | O=C(CN1C(=O)c2ccccc2C1=O)N1CCN(c2ccncc2)CC1 | 85% | -4.47% | inhibition at 10 µM (THP-1 [4]): 39%; Activity (SH-SY5Y [5]): Active; Fa [6]: 69.8%; Papp ([6]; read-out: permeability): 3.15 ×10⁻⁶ cm/s; Activity (Rattus norvegicus [7]): Active; inhibition at 10 µM (THP-1 [8]): 43%; Papp [9]: 13.9 ×10⁻⁶ cm/s; Activity (Rattus norvegicus [10]): Active; IC50 (Acetylcholinesterase): 3.15 µM; Activity (Rattus norvegicus [11]): Active
8 | O=C(CN1C(=O)c2ccccc2C1=O)N1CCN(Cc2ccc(Cl)cc2)CC1 | 7.82% | 1.26% | –
